Among all 340,000 compounds or so, about 3,000 (0.88%) were called active. This is one part of a sample in which actives are shown more often than they occur. Unmarked numbers belong to inactive results.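 Rule for the calls: active = inhibition above about 50% at 20 µM (limit read from the data); inactive = the rest.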
target: Carboxy-terminal domain RNA polymerase II polypeptide A small phosphatase 1 (Homo sapiens) (UniProt Q9GZU7); test: Scp-1 phosphatase inhibitors, primary screen, biochemical, colorimetric, uHTS (AID 493091); details: Recombinant Scp1, phosphopeptide, malachite green phosphate absorbance; at 20 µM; active compounds read high;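 note: plate controls were DMSO wells with enzyme for no effect and wells lacking enzyme for full effect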
Sequence (Q9GZU7 76-261 limits assumed): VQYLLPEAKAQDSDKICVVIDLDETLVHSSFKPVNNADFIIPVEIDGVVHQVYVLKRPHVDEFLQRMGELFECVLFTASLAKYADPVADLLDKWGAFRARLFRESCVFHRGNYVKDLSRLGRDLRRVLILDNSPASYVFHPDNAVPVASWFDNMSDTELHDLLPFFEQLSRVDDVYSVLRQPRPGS
Outline: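 Assay system: SCP-1 catalytic fragment, aa 76-261 | Buffer or medium: Tris acetate buffer pH 5.5 with MgCl2 and Tween-20 | Compound: One concentration, 20 µM, with 1.0% DMSO | Also added: Phospho 17-mer peptide substrate | Signal: Absorbance at 630 nm | Incubation: 45 min enzyme reaction at room temperature | Measure: % inhibition of SCP-1 phosphate liberation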

Row | SMILES | inhibition
1 | Cc1cc(C(=O)OCC(=O)N2c3ccccc3NC(=O)C2(C)C)c(C)n1-c1ccccc1 | -10.3%
2 | CCN(CC)S(=O)(=O)c1cccc(-c2n[nH]c(=S)n2/N=C/c2ccc(C(=O)OC)cc2)c1 | -7.1%
3 | O=C(COC(=O)c1cnc(Cl)c(Cl)c1)NCc1ccco1 | 53.3% (active)
4 | O=C1N/C(=C/c2cccn2-c2ccccc2)C(=O)N1c1cccc(Cl)c1 | -4.36%
5 | Cc1cccc(NC(=O)c2cc(N3C(=O)CCC3=O)ccc2Cl)n1 | -6.1%
6 | N#CCC(=O)Nc1ccc(C(=O)OCC(=O)Nc2sc3c(c2C#N)CCCC3)cc1 | 1.62%
7 | CC(C)CCN1CCN=C1N(C)C | 0.8%
8 | COc1ccc(S(=O)(=O)N(C)CC(=O)N2CCCC2)cc1Cl | -2.74%
9 | COc1ccc(N2C(=O)C(CC(=O)Nc3ccc(F)cc3)N(CCc3cccs3)C2=O)cc1 (centres undefined) | 0.58%
10 | CC(=O)NNC(=O)c1csc(Cc2c(Cl)sc3ccc(Cl)cc23)n1 | -4.25%
11 | COCCNC(=O)c1snc2ccc(Cl)cc12 | -6.6%
12 | O=C(CCC(=O)N/N=C/c1ccc(Br)o1)N/N=C/c1ccc(Br)o1 | 55% (active)
13 | CCOc1cc(C2/C(=C(/O)c3ccc(S(=O)(=O)N4CCCCC4)cc3)C(=O)C(=O)N2CCOC)ccc1O (centres undefined) | 1.05%
14 | Nn1c(SCC(=O)Nc2nccs2)nnc1-c1ccco1 | 1.62%
15 | O=C(OCC(=O)N1CCN(C(=O)c2ccco2)CC1)c1ccc(Cl)c(Cl)c1 | -3.89%
16 | COC(=O)/C=C\C(=O)Nc1cccc([N+](=O)[O-])c1 | -2.7%
17 | COc1ccc(C(=O)NC(=S)Nc2ccccc2N2CCN(S(C)(=O)=O)CC2)cc1OC | -10.7%
18 | Cc1ccc(SCC(=O)NC(=O)NCc2ccco2)c(C)c1 | 70% (active)
19 | CCOc1ccc(OCC)c(NC(=O)CN(C)S(=O)(=O)c2cccc3nsnc23)c1 | -5.95%
20 | Cc1nn(-c2cc(Cl)ccc2N)c(=O)c2ccccc12 | 60.1% (active)
21 | CCNC(=S)NCC | -5.72%
22 | Cc1ccc(C2(C)NC(=O)N(CC(=O)Nc3ccccc3C(=O)N3CCCCC3)C2=O)cc1 (centres undefined) | 65.5% (active)
23 | Cc1ccc(CNC(=O)CCNC(=O)Cn2ccc3ccccc3c2=O)cc1 | -12.1%
24 | CC(CC(=O)Nc1ccccc1)n1ccnc1 (centres undefined) | -3.02%
